Assay results reported in ChEMBL document CHEMBL1157242, “Triterpene saponins with gastroprotective effects from tea seed (the seeds of Camellia sinensis)” (2006).
Where a name gives a salt, the structure may show the parent alone.

How the values were obtained:
Conditions in all cases: Gastric mucosa
Rattus norvegicus [1] = experiment: Gastroprotective effect in […] assessed as inhibition of ethanol-induced gastric mucosal lesions at 5 mg/kg, po administered 1 hr prior to ethanol challenge relative to control; format: functional
How it was run: (§1)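 Male […] fasted 24-26 h with free access to water, conscious. Given agent orally at 5.0 mL/kg, suspended in 5% acacia or 0.5% CMC-Na. 1 h later, 99.5% ethanol 1.5 mL/rat by orogastric tube. After 1 h, stomach fixed with 1.5% formalin and opened. Lesion index is total lesion length (mm). Inhibition is versus vehicle controls, n = 4-6.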

Rattus norvegicus [2] = experiment: Gastroprotective effect in […] assessed as inhibition of ethanol-induced gastric mucosal lesions at 5 mg/kg, po administered 1 hr prior to ethanol challenge relative to control
Rattus norvegicus [3] = experiment: Gastroprotective effect in […] assessed as inhibition of ethanol-induced gastric mucosal lesions at 15 mg/kg, po administered 1 hr prior to ethanol challenge relative to control; format: functional; how it was run: as §1
Rattus norvegicus [4] = experiment: Gastroprotective effect in […] assessed as inhibition of ethanol-induced gastric mucosal lesions at 20 mg/kg, po administered 1 hr prior to ethanol challenge relative to control; format: functional; how it was run: as §1
Rattus norvegicus [5] = experiment: Gastroprotective effect in […] assessed as inhibition of ethanol-induced gastric mucosal lesions at 10 mg/kg, po administered 1 hr prior to ethanol challenge relative to control; format: functional; how it was run: as §1
Rattus norvegicus [6] = experiment: Gastroprotective effect in […] assessed as inhibition of ethanol-induced gastric mucosal lesions at 150 mg/kg, po administered 1 hr prior to ethanol challenge relative to control; format: functional; how it was run: as §1
Rattus norvegicus [7] = experiment: Gastroprotective effect in […] assessed as inhibition of ethanol-induced gastric mucosal lesions at 300 mg/kg, po administered 1 hr prior to ethanol challenge relative to control; format: functional; how it was run: as §1
Rattus norvegicus [8] = experiment: Gastroprotective effect in […] assessed as inhibition of ethanol-induced gastric mucosal lesions at 75 mg/kg, po administered 1 hr prior to ethanol challenge relative to control; format: functional; how it was run: as §1

`C/C=C(/C)C(=O)O[C@H]1[C@H](O)[C@@]2(COC(C)=O)C(CC1(C)C)C1=CCC3[C@@]4(C)CC[C@H](O[C@@H]5O[C@H](C(=O)O)[C@@H](O)[C@H](O[C@@H]6OC[C@H](O)[C@H](O)[C@H]6O[C@@H]6OC[C@@H](O)[C@H](O)[C@H]6O)[C@H]5O[C@H]5O[C@H](CO)[C@H](O)[C@H](O)[C@H]5O)[C@@](C)(CO)C4CC[C@@]3(C)[C@]1(C)C[C@H]2O` (stereo partly drawn) [THEASAPONINS A2] was tested. Which inhibition in vivo at 5 mg/kg (Rattus norvegicus [1]) did it give?
Its inhibition in vivo at 5 mg/kg is 54.7%.

`C/C=C(/C)C(=O)O[C@H]1[C@H](O)[C@@]2(COC(C)=O)C(CC1(C)C)C1=CCC3[C@@]4(C)CC[C@H](O[C@@H]5O[C@H](C(=O)O)[C@@H](O)[C@H](O[C@@H]6OC[C@H](O)[C@H](O)[C@H]6O[C@@H]6OC[C@@H](O)[C@H](O)[C@H]6O)[C@H]5O[C@H]5O[C@H](CO)[C@H](O)[C@H](O)[C@H]5O)[C@@](C)(C=O)C4CC[C@@]3(C)[C@]1(C)C[C@H]2O` (stereo partly drawn) [THEASAPONINS E2] was tested. Which inhibition in vivo at 5 mg/kg (Rattus norvegicus [2]) did it give?
Its inhibition in vivo at 5 mg/kg is 77.6%.

Which inhibition in vivo at 5 mg/kg (Rattus norvegicus [2]) does the source give for `C/C=C(/C)C(=O)O[C@H]1[C@H](OC(C)=O)[C@@]2(CO)C(CC1(C)C)C1=CCC3[C@@]4(C)CC[C@H](O[C@@H]5O[C@H](C(=O)O)[C@@H](O)[C@H](O[C@@H]6OC[C@H](O)[C@H](O)[C@H]6O[C@@H]6OC[C@@H](O)[C@H](O)[C@H]6O)[C@H]5O[C@H]5O[C@H](CO)[C@H](O)[C@H](O)[C@H]5O)[C@@](C)(C=O)C4CC[C@@]3(C)[C@]1(C)C[C@H]2O` (stereo partly drawn) [THEASAPONINS E1] here?
Its inhibition in vivo at 5 mg/kg is 71.4%.

How did the inhibition in vivo at 15 mg/kg (Rattus norvegicus [3]) turn out when `COc1ccc2[nH]c([S+]([O-])Cc3ncc(C)c(OC)c3C)nc2c1` (stereo not drawn) [OMEPRAZOLE] was run?
Its inhibition in vivo at 15 mg/kg is 82%.

And the inhibition in vivo at 20 mg/kg (Rattus norvegicus [4])?
The inhibition in vivo at 20 mg/kg was 89.4%.

What about the inhibition in vivo at 10 mg/kg (Rattus norvegicus [5]) of the same molecule?
The inhibition in vivo at 10 mg/kg was 43.1%.

Which inhibition in vivo at 5 mg/kg (Rattus norvegicus [1]) does the source give for `C/C=C(/C)C(=O)O[C@H]1[C@H](OC(C)=O)[C@@]2(CO)C(CC1(C)C)C1=CCC3[C@@]4(C)CC[C@H](O[C@@H]5O[C@H](C(=O)O)[C@@H](O)[C@H](O[C@@H]6OC[C@H](O)[C@H](O)[C@H]6O[C@@H]6OC[C@@H](O)[C@H](O)[C@H]6O)[C@H]5O[C@H]5O[C@H](CO)[C@H](O)[C@H](O)[C@H]5O)[C@@](C)(CO)C4CC[C@@]3(C)[C@]1(C)C[C@H]2O` (stereo partly drawn) [ASSAMSAPONINS D] here?
Its inhibition in vivo at 5 mg/kg is 47.9%.

Which inhibition in vivo at 150 mg/kg (Rattus norvegicus [6]) does the source give for `NC[C@H]1CC[C@H](C(=O)Oc2ccc(CCC(=O)O)cc2)CC1` [CETRAXATE HYDROCHLORIDE] here?
Its inhibition in vivo at 150 mg/kg is 65.6%.

What about the inhibition in vivo at 300 mg/kg (Rattus norvegicus [7]) of the same molecule?
Its inhibition in vivo at 300 mg/kg is 79.4%.

And the inhibition in vivo at 75 mg/kg (Rattus norvegicus [8])?
The inhibition in vivo at 75 mg/kg was 41.2%.

For `C/C=C(/C)C(=O)O[C@H]1[C@H](O)[C@@]2(CO)C(CC1(C)C)C1=CCC3[C@@]4(C)CC[C@H](O[C@@H]5O[C@H](C(=O)O)[C@@H](O)[C@H](O[C@@H]6OC[C@H](O)[C@H](O)[C@H]6O[C@@H]6OC[C@@H](O)[C@H](O)[C@H]6O)[C@H]5O[C@H]5O[C@H](CO)[C@H](O)[C@H](O)[C@H]5O)[C@@](C)(CO)C4CC[C@@]3(C)[C@]1(C)C[C@H]2O` (stereo partly drawn) [THEASAPONINS A1], which inhibition in vivo at 5 mg/kg (Rattus norvegicus [1]) is on record?
Its inhibition in vivo at 5 mg/kg is 37%.

How did the inhibition in vivo at 5 mg/kg (Rattus norvegicus [1]) turn out when `C/C=C(/C)C(=O)O[C@H]1CC(C)(C)CC2C3=CCC4[C@@]5(C)CC[C@H](O[C@@H]6O[C@H](C(=O)O)[C@@H](O)[C@H](O[C@@H]7OC[C@H](O)[C@H](O)[C@H]7O[C@@H]7OC[C@@H](O)[C@H](O)[C@H]7O)[C@H]6O[C@H]6O[C@H](CO)[C@H](O)[C@H](O)[C@H]6O)[C@@](C)(C=O)C5CC[C@@]4(C)[C@]3(C)C[C@@H](O)[C@]21CO` (stereo partly drawn) [ASSAMSAPONINS A] was run?
The inhibition in vivo at 5 mg/kg was 61%.

With `C/C=C(/C)C(=O)O[C@H]1[C@H](O)[C@@]2(COC(C)=O)C(CC1(C)C)C1=CCC3[C@@]4(C)CC[C@H](O[C@@H]5O[C@H](C(=O)O)[C@@H](O)[C@H](O[C@@H]6OC[C@H](O)[C@H](O)[C@H]6O[C@@H]6OC[C@@H](O)[C@H](O)[C@H]6O)[C@H]5O[C@H]5O[C@H](CO)[C@H](O)[C@H](O)[C@H]5O)[C@@](C)(C(=O)OC)C4CC[C@@]3(C)[C@]1(C)C[C@H]2O` (stereo partly drawn) [THEASAPONINS F3] as the molecule, how does the inhibition in vivo at 5 mg/kg (Rattus norvegicus [1]) read?
Its inhibition in vivo at 5 mg/kg is 42.1%.
